Experimental data pooled from the literature.
Each line is one published result; the experiments were not run side by side.
Target: Dual specificity mitogen-activated protein kinase kinase 1 (MAP2K1, Homo sapiens, UniProt Q02750)

`Cn1cnc(Br)c1C1=CN(c2ncnc3[nH]cnc23)CCS1` gave an inhibition of 16.9% (enzyme activity, inhibitor, radiometric; 2 µM).
For `CSc1cccnc1N1CCN(Cc2nc3ccccc3[nH]2)CC1`, the remaining binding was 79% (cell-free assay, competition with immobilised ligand; 1 µM).
The inhibition of `CCOc1cc(-c2nncn2C)ccc1Nc1ncc2cc(C)nc(NCC(C)(C)C)c2n1` is reported as 16% (enzyme activity, inhibitor, FRET; 1 µM).
The inhibition of `CN(C)C1CCN(CC#Cc2nn(C3CCCC3)c3nc(NCc4ccccc4)ncc23)C1` (stereo not drawn) is reported as 9% (enzyme activity, inhibitor, FRET; 0.1 µM).
`CCN1CCN(Cc2ccc(NC(=O)c3ccc(C)c(Oc4ccnc5[nH]ccc45)c3)cc2C(F)(F)F)CC1` gave an inhibition of -41.7% (target engagement in cells, inhibitor, chemoproteomics; Huh-7; 1 µM).
`Cc1ccc(Nc2nccc(N(C)c3ccc4c(C)n(C)nc4c3)n2)cc1S(N)(=O)=O` has an inhibition of -5% (enzyme activity, inhibitor; 0.3 µM).
For `CN(c1ncccc1CNc1nc(Nc2ccc3c(c2)CC(=O)N3)ncc1C(F)(F)F)S(C)(=O)=O`, the inhibition was 77.1% (enzyme activity, inhibitor; 1 µM).
The remaining binding of `O=C(O)[C@@H]1[C@@H](Cn2nnc3ccccc3c2=O)CC[C@H]1C(=O)c1ccc(OCCC2CCOCC2)cc1` is reported as 81% (cell-free assay, competition with immobilised ligand; 1 µM).
With `Cn1c(=O)n(-c2ccc(C(C)(C)C#N)cc2)c2c3cc(-c4cnc5ccccc5c4)ccc3ncc21` the remaining activity was 116% (enzyme activity, inhibitor; 10 µM).
With `CCCOc1ccc(OC)c(F)c1C(=O)c1ccc(C(=O)N[C@@H]2CNC[C@H]2NC(=O)c2ccc3[nH]ncc3c2)cc1` the remaining activity was 101% (enzyme activity, inhibitor; 10 µM).
With `C=CC(=O)Nc1cc(Nc2nccc(Nc3cc(Cl)c(F)cc3C(C)(C)O)n2)c(OC)cc1N1CC[C@@H](N(C)C)C1` the inhibition was 21% (enzyme activity, inhibitor; 1 µM).
With `Cc1nccc(COC(=O)N2C[C@@H]3[C@@H](CNC(=O)c4ccc5[nH]nnc5c4)[C@@H]3C2)n1` the remaining binding was 92% (cell-free assay, competition with immobilised ligand; 1 µM).
`CNC(=O)c1cc(Oc2ccc(NC(=O)Nc3ccc(Cl)c(C(F)(F)F)c3)cc2)ccn1` gave an inhibition of 2% (enzyme activity, inhibitor; 10 µM).
For `Cc1sc(C(=O)NC2COC2)cc1-n1cc(NC(=O)Nc2c(F)cccc2Cl)cn1`, the remaining activity was 95.5% (enzyme activity, inhibitor; 10 µM).
With `CCN(CC)CCNC(=O)c1c(C)[nH]c(/C=C2\C(=O)Nc3ccc(F)cc32)c1C` the inhibition was 76% (enzyme activity, inhibitor; 10 µM).
For `Cc1cc(-n2nc(Cc3cc(F)cc(C(F)(F)F)c3)nc2C)ccc1C(N)=O`, the remaining binding was 100% (cell-free assay, competition with immobilised ligand; 1 µM).
`CN1CC(Oc2cnc(C#N)cc2-c2ccn3nc(NC(=O)C4CC4)cc3c2)C1` gave an inhibition of 13% (enzyme activity, inhibitor; 1 µM).
With `CCN(CC)c1ccc(C2=NNC(=O)CC2C)cc1[N+](=O)[O-]` (stereo not drawn) the remaining activity was 126% (enzyme activity, inhibitor; 10 µM).
The remaining activity of `CC(C)(C)c1nc2c(s1)c1nc(N)ncc1c1ccc(NS(=O)(=O)c3c(F)cccc3F)c(F)c12` is reported as 79% (enzyme activity, inhibitor, radiometric; 1 µM).
The remaining binding of `CC(C)(O)c1cncc(-c2nc3ccc(F)cc3n2C2CC2)c1` is reported as 100% (cell-free assay, competition with immobilised ligand; 1 µM).
For `CC(C)(C)C(=O)c1sc(NC2CCCCC2)nc1N`, the remaining activity was 94% (enzyme activity, inhibitor; 10 µM).
`COc1cc(Cl)c(C(=O)N[C@@H](CN[C@H]2CC[C@@H](N)CC2)Cc2ccc(C#N)cc2)cc1-c1ccc(CN[C@H](C)c2ccc(C)cc2)o1` gave a remaining activity of 98% (enzyme activity, inhibitor; 1 µM).
`CNCc1ccc(-c2cc(-c3nc(-c4ccc(S(=O)(=O)C(C)C)cc4)cnc3N)on2)cc1` has an inhibition of 12% (enzyme activity, inhibitor; 0.4 µM).
`CCN(CC)CCNC(=O)c1c(C)[nH]c(/C=C2\C(=O)Nc3ccc(F)cc32)c1C` gave a remaining activity of 79% (enzyme activity, inhibitor; 0.1 µM).
`COc1cccc(-c2cc(=O)c3ccccc3o2)c1N` has a remaining signal of 69.1% (cell-free assay; 0.5 µM).
`CCCOc1ccc([C@H]2[C@H](C(=O)O)[C@@H](c3ccc4c(c3)OCO4)CN2CC(=O)Nc2c(CC)cccc2CC)cc1` has a remaining binding of 66% (cell-free assay, competition with immobilised ligand; 1 µM).
For `N#CCCc1ccc2c(c1)-c1[nH]c3ccc([N+](=O)[O-])cc3c1CC(=O)N2`, the remaining signal was 97.1% (cell-free assay; 0.5 µM).
With `Cc1ccc(C(=O)Nc2ccc(CN3CCN(C)CC3)c(C(F)(F)F)c2)cc1C#Cc1cnc2cccnn12` the remaining activity was 100% (enzyme activity, inhibitor; 23.5 nM).
`FC(F)c1nc2ccccc2n1-c1nc(N2CCOCC2)nc(N2CCOCC2)n1` has a remaining activity of 83% (enzyme activity, inhibitor; 10 µM).
The activity vs control of `FC(F)(F)Oc1cccc(-c2cnc3ccc(-c4ccncc4)nn23)c1` is reported as 73% (enzyme activity, inhibitor, radiometric; 5 µM).
`Nc1cnc(N2CCc3cc(S(=O)(=O)Nc4c(F)cc(Cl)cc4F)cc(N4CCCC4=O)c32)nc1` gave a remaining binding of 100% (cell-free assay, competition with immobilised ligand; 1 µM).
`COc1cc(/C=C/C(=O)CC(=O)/C=C/c2ccc(O)c(OC)c2)ccc1O` gave an activity vs control of 93% (enzyme activity, inhibitor; 1 µM).
For `CC(C)CC(=O)N1CCc2nc(-c3ccc(Br)cc3)nc(N(C)Cc3ccccc3)c2C1`, the remaining binding was 100% (cell-free assay, competition with immobilised ligand; 0.1 µM).
`Cc1[nH]c(/C=C2\C(=O)Nc3ccc(F)cc32)c(C)c1C(=O)N[C@H]1CCN(C(=O)N(C)C)C1` gave a remaining activity of 94% (enzyme activity, inhibitor; 0.1 µM).
`Cc1ccc(NC(=O)c2ccc(CN3CCN(C)CC3)cc2)cc1Nc1nc(-c2cccnc2)cs1` gave a remaining signal of 111% (cell-free assay; 0.5 µM).
`COc1cc2ncnc(Nc3ccc(Oc4ccccc4)c(C)c3C)c2cc1OC` gave an inhibition of 1% (enzyme activity, inhibitor; 1 µM).
